This passage reports IC50, Activity and inhibition results from ChEMBL document CHEMBL1153264, “(1,2,3-Triazol-4-yl)benzenamines: synthesis and activity against VEGF receptors 1 and 2” (Bioorg Med Chem Lett, 2009).

For assay [1], the target named is T1, Vascular endothelial growth factor receptor 2 (Homo sapiens, UniProt P35968). Kind of assay: Inhibition of VEGFR2 by HTRF assay in presence of 2 uM ATP. In outline: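 HTRF kinase assay with KDR enzyme (3–4 ng) and biotinylated pGAT substrate. ATP added to start, 45 min at RT. Stopped with EDTA/KF buffer plus Eu-cryptate anti-phosphotyrosine antibody, 2 h RT, then HTRF read. IC50 from 10-point log concentration curves, mean of at least two duplicate runs.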
On the technique in general: TR-FRET usually uses a lanthanide donor and a delayed reading to cut background.

Assay [2] deals with T1, Vascular endothelial growth factor receptor 2. Kind of assay: Inhibition of VEGF-induced phosphorylation of VEGFR2 by cell-based ELISA.
For assay [3], the target named is Vascular endothelial growth factor receptor 1 (Homo sapiens, UniProt P17948). Nature of the assay: Inhibition of VEGFR1 by HTRF assay.
Assay [4] addresses Insulin-like growth factor 1 receptor (Homo sapiens) (UniProt P08069). Kind of assay: Inhibition of IGF1R at 10 uM.
Assay [5] concerns the target Insulin receptor (Homo sapiens) (UniProt P06213). Nature of the assay: Inhibition of IR at 10 uM.
Assay [6] addresses Fibroblast growth factor receptor 1 (Homo sapiens) (UniProt P11362). Kind of assay: Inhibition of FGFR1 at 10 uM.
Assay [7] addresses Receptor-type tyrosine-protein kinase FLT3 (Homo sapiens) (UniProt P36888). Nature of the assay: Inhibition of Flt3 at 10 uM.
The target of assay [8] is Epidermal growth factor receptor (Homo sapiens) (UniProt P00533). Nature of the assay: Inhibition of EGFR at 10 uM.
Assay [9] deals with Receptor tyrosine-protein kinase erbB-2 (Homo sapiens) (UniProt P04626). Kind of assay: Inhibition of ErbB2 at 10 uM.
Assay [10] addresses Hepatocyte growth factor receptor (Homo sapiens) (UniProt P08581). Nature of the assay: Inhibition of c-Met at 10 uM.
Assay [11] concerns the target Macrophage-stimulating protein receptor (Homo sapiens) (UniProt Q04912). Nature of the assay: Inhibition of Ron at 10 uM.
The nature of assay [12]: Inhibition of PKA at 10 uM.
In assay [13] the target is Glycogen synthase kinase-3 beta (Homo sapiens) (UniProt P49841). Nature of the assay: Inhibition of GSK3-beta at 10 uM.
Assay [14] concerns the target Bcr/Abl fusion protein (Homo sapiens) (UniProt P00519+P11274). Nature of the assay: Inhibition of Bcr-Abl at 10 uM. Format: protein assay.
Assay [15] is described as follows: Inhibition of Bcr-Abl T315 mutant at 10 uM.
Assay [16] addresses Cyclin-dependent kinase 1 (Homo sapiens) (UniProt P06493). Nature of the assay: Inhibition of Cdk1 at 10 uM.
Assay [17] concerns the target Cyclin-dependent kinase 2 (Homo sapiens) (UniProt P24941). Nature of the assay: Inhibition of Cdk2 at 10 uM.
The target in assay [18] is Proto-oncogene tyrosine-protein kinase Src (Homo sapiens) (UniProt P12931). Nature of the assay: Inhibition of Src at 10 uM.
The target of assay [19] is T2, Aurora kinase A (Homo sapiens) (UniProt O14965).
T2 sequence (whole entry): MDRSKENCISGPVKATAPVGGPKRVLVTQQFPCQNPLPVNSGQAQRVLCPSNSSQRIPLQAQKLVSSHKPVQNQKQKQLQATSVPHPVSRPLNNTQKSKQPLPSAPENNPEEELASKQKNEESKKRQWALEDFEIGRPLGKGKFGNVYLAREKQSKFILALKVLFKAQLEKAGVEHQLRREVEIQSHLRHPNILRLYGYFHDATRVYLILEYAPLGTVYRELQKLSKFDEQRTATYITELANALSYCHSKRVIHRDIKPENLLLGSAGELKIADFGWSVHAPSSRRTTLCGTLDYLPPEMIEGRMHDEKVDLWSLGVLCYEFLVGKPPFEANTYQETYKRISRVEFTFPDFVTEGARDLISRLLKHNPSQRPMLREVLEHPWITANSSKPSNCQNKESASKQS
Kind of assay: Inhibition of Aurora A at 10 uM.

Assay [20] deals with Aurora kinase B (Homo sapiens) (UniProt Q96GD4). Kind of assay: Inhibition of Aurora B at 10 uM.
Assay [21] has as its target Serine/threonine-protein kinase PLK1 (Homo sapiens) (UniProt P53350). Nature of the assay: Inhibition of Plk1 at 10 uM.

The source made the active and inactive calls. The calls are words filed in the database; no cut-off is given here.

One may read the IC50 as the midpoint of a concentration-inhibition curve. As usually defined, the inhibition is the share of the control response that was lost under treatment. The low end stands for a response near the control, the high end for a response far below the control.

Hepatocyte growth factor receptor (Homo sapiens), sequence (P08581 whole entry): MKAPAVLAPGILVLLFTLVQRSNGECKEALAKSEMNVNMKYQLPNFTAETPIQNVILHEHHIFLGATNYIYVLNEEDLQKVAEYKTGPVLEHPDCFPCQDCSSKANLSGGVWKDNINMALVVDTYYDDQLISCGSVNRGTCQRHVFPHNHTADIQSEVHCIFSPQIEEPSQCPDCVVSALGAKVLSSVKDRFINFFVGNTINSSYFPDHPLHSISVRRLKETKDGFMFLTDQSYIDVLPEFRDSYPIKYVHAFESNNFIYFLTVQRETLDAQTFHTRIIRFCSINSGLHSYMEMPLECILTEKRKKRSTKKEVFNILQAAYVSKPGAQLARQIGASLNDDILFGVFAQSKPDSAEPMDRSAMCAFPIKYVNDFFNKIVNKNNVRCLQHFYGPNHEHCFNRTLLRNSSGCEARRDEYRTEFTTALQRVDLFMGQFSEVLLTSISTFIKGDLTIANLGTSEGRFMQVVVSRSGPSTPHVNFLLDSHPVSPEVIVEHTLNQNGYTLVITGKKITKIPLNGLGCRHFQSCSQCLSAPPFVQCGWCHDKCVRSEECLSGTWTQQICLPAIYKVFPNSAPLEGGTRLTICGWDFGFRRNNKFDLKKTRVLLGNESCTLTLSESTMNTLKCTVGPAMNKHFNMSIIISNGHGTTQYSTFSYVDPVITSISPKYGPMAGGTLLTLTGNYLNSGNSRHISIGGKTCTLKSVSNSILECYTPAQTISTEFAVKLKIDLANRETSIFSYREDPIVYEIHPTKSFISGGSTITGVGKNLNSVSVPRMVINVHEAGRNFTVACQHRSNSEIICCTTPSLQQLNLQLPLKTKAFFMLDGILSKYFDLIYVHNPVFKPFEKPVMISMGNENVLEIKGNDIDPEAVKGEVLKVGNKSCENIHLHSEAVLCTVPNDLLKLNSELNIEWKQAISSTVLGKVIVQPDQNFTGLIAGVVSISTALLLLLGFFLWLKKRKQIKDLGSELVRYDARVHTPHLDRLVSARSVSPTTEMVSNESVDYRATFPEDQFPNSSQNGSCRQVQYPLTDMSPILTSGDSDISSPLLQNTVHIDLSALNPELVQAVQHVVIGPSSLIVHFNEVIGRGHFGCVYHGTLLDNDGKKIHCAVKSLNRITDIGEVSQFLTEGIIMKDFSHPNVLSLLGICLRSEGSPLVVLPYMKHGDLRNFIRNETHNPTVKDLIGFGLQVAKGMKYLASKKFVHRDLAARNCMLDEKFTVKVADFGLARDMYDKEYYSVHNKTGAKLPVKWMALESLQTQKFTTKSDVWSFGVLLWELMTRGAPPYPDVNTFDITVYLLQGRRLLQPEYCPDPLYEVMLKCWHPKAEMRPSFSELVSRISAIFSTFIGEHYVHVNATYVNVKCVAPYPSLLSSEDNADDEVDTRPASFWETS
Receptor tyrosine-protein kinase erbB-2 (Homo sapiens), sequence (P04626 whole entry): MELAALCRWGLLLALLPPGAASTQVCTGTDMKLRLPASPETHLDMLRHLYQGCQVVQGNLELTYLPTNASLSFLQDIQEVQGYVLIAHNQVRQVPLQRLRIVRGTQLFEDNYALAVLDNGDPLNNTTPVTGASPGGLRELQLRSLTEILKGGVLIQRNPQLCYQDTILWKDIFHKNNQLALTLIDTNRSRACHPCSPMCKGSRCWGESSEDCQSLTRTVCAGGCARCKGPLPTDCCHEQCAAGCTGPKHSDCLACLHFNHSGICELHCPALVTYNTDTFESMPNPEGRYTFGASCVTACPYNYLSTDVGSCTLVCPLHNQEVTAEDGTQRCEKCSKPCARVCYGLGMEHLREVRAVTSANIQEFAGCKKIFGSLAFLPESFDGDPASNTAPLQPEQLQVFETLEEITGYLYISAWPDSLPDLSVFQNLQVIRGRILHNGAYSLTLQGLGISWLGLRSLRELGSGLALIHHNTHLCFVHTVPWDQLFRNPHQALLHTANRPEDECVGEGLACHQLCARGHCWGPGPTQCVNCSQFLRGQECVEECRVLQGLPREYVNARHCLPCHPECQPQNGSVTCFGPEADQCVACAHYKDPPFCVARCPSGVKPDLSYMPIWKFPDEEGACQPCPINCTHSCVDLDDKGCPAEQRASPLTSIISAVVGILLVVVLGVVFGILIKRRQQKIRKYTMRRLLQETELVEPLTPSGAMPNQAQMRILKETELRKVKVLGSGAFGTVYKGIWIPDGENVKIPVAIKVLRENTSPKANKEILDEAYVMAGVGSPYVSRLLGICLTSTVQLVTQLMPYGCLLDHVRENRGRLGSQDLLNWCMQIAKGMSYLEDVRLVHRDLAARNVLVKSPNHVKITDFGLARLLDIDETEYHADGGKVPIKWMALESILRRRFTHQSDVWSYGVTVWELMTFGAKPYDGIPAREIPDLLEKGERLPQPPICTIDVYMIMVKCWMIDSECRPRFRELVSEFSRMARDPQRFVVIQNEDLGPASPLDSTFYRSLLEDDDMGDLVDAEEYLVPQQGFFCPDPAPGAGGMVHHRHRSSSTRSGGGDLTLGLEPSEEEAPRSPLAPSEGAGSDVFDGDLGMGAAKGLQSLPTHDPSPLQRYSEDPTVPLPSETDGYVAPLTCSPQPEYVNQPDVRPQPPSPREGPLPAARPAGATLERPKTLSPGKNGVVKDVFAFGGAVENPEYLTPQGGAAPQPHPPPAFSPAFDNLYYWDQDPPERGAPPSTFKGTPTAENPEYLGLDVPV
Aurora kinase B (Homo sapiens), sequence (Q96GD4 whole entry): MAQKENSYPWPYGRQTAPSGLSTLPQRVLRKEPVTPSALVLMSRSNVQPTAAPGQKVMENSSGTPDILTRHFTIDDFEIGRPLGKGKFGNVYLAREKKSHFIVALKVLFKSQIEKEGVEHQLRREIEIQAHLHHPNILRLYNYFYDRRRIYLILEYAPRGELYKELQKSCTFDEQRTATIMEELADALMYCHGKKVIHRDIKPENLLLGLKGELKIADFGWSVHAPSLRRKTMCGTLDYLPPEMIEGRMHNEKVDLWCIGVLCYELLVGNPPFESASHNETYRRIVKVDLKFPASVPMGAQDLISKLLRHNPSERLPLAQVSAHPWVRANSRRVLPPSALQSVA
Epidermal growth factor receptor (Homo sapiens), sequence (P00533 whole entry): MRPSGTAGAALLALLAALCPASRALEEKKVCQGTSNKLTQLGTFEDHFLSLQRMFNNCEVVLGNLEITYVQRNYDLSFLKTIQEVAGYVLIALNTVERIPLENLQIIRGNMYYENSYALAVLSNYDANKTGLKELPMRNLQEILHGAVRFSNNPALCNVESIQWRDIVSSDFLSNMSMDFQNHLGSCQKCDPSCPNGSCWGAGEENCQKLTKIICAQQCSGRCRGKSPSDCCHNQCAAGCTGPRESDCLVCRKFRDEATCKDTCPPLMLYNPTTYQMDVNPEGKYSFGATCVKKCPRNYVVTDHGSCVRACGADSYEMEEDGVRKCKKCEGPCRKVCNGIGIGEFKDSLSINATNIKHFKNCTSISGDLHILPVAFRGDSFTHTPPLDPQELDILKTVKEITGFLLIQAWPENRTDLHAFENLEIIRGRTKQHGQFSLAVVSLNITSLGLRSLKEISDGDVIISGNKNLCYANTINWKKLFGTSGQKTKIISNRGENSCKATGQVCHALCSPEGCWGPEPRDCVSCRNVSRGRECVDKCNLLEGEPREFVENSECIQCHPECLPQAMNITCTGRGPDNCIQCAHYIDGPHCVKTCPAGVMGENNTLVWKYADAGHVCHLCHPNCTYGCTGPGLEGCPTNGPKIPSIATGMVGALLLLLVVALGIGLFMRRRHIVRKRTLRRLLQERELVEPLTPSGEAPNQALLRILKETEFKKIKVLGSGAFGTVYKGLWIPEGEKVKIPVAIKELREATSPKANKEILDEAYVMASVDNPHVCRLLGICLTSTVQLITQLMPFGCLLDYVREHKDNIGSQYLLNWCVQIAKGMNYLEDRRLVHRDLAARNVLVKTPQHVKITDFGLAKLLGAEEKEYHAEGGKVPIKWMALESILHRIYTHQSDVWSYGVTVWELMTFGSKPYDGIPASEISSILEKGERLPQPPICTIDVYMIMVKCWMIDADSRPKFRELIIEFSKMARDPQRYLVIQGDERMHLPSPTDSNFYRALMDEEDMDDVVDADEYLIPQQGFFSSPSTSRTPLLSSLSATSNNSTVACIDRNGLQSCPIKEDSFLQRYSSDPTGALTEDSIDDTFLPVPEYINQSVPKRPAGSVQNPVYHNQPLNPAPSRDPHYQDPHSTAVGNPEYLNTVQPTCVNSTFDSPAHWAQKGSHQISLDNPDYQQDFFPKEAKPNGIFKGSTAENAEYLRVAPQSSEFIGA
Glycogen synthase kinase-3 beta (Homo sapiens), sequence (P49841 whole entry, looked up, the tested form may be a part): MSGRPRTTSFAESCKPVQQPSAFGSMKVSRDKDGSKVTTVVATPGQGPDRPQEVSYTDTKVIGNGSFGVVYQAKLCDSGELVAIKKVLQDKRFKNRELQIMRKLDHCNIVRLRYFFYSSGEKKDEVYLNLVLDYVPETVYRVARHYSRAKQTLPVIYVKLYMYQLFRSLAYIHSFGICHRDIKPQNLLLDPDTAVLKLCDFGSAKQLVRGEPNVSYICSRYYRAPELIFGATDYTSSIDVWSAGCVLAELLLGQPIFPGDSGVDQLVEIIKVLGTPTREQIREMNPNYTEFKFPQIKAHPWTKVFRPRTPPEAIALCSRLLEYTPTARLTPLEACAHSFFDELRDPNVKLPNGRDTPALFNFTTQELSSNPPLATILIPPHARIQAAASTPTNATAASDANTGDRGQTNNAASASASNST
Cyclin-dependent kinase 1 (Homo sapiens), sequence (P06493 whole entry, looked up): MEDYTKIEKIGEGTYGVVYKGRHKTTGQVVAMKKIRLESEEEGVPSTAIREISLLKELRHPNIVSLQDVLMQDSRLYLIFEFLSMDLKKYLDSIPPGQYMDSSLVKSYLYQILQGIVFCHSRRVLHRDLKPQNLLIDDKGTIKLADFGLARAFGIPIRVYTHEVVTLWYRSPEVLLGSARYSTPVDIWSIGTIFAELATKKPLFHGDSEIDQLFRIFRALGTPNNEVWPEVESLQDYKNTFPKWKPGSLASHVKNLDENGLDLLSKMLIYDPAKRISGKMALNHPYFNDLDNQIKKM

For the compound `O=C(Nc1cccc(Cl)c1)c1nn[nH]c1NCc1ccncc1`, the IC50 in [1] was 5000 nM. Besides, in [2], the result was inactive.
With `Cc1cc(-n2cc(-c3ccccc3NCc3ccncc3)nn2)ccc1C(F)(F)F`, the IC50 in assay [1] came to 980 nM; in [3], 860 nM; in assay [2], 2020 nM. Also, the inhibition in [4], in assay [5], in [6], in [7], in assay [8] and in assay [9] was less than 30% each time. Further, the inhibition in assay [10], in assay [11], in assay [12], in assay [13], in assay [14] and in assay [15] was less than 30% throughout. The inhibition in assay [16], in assay [17], in assay [18], in assay [19], in [20] and in assay [21] was less than 30% in each case.
With `c1ccc(-c2cn(-c3ccc4ccccc4n3)nn2)c(NCc2ccncc2)c1`, the IC50 is 770 nM in assay [1], 640 nM in [3] and 1190 nM in assay [2]. The inhibition in assay [4], in [5], in [6], in assay [7], in assay [8] and in assay [9] was less than 30% throughout. In addition, the inhibition in assay [10], in assay [11], in [12], in assay [13], in assay [14] and in [15] was less than 30% throughout. The inhibition in assay [16], in assay [17], in [18], in assay [19], in assay [20] and in [21] was less than 30% throughout.
Regarding `FC(F)(F)c1cccc(-n2cc(-c3ccccc3NCc3ccc4c(c3)OCO4)nn2)c1`, the IC50 in assay [1], in assay [3] and in assay [2] was more than 10000 nM in each case. The inhibition in [4], in assay [5], in assay [6], in assay [7], in assay [8] and in [9] was less than 30% in each case. Also, the inhibition in assay [10], in assay [11], in assay [12], in assay [13], in assay [14] and in assay [15] was less than 30% each time. The inhibition in assay [16], in assay [17], in [18], in assay [19], in [20] and in assay [21] was less than 30% throughout.
With `FC(F)(F)c1cc(-n2cc(-c3ccccc3NCc3ccncc3)nn2)ccc1Cl`, the 50% inhibitory concentration (IC50) in [1] was found to be 440 nM; in assay [3], 510 nM; in [2], 780 nM. Moreover, the inhibition in assay [4], in [5], in assay [6], in [7], in assay [8] and in assay [9] was less than 30% throughout. Further, the inhibition in assay [10], in assay [11], in [12], in assay [13], in [14] and in [15] was less than 30% throughout. Further, the inhibition in assay [16], in assay [17], in assay [18], in [19], in assay [20] and in assay [21] was less than 30% in each case.
With `Clc1cccc(-n2cc(-c3ccccc3NCc3ccnc4ccccc34)nn2)c1`, the concentration for half-maximal inhibition (IC50) in [1] was 190 nM; in [3], 170 nM; in assay [2], 270 nM. Also, the inhibition in assay [4], in assay [5], in assay [6], in assay [7], in assay [8] and in [9] was less than 30% each time. For the same compound, the inhibition in [10], in assay [11], in assay [12], in [13], in [14] and in [15] was less than 30% throughout. The inhibition in assay [16], in [17], in [18], in assay [19], in assay [20] and in [21] was less than 30% throughout.
As for `FC(F)(F)c1ccc(-n2cc(-c3ccccc3NCc3ccncc3)nn2)cc1Cl`, the IC50 worked out at 930 nM in assay [1], 1130 nM in [3] and 2920 nM in assay [2]. For the same compound, the inhibition in assay [4], in assay [5], in assay [6], in assay [7], in assay [8] and in [9] was less than 30% each time. In addition, the inhibition in assay [10], in [11], in [12], in [13], in [14] and in assay [15] was less than 30% each time. In addition, the inhibition in [16], in assay [17], in [18], in assay [19], in [20] and in assay [21] was less than 30% throughout.
For `CC(C)(C)c1cccc(-n2cc(-c3ccccc3NCc3ccncc3)nn2)c1`, the half-maximal inhibitory concentration (IC50) in assay [1] worked out at 270 nM; in [3], 250 nM; in assay [2], 330 nM. Moreover, the inhibition in [4], in assay [5], in assay [6], in assay [7], in assay [8] and in [9] was less than 30% throughout. The inhibition in assay [10], in [11], in assay [12], in [13], in assay [14] and in assay [15] was less than 30% throughout. Also, the inhibition in assay [16], in assay [17], in [18], in assay [19], in assay [20] and in [21] was less than 30% throughout.
`Fc1ccc(CNc2ccccc2-c2cn(-c3cccc(Cl)c3)nn2)cc1F`: the inhibition in assay [4], in assay [5], in [6], in assay [7], in [8] and in assay [9] was less than 30% in each case. Further, the inhibition in [10], in assay [11], in [12], in [13], in assay [14] and in [15] was less than 30% each time. Besides, the inhibition in assay [16], in assay [17], in assay [18], in assay [19], in assay [20] and in assay [21] was less than 30% throughout.
For `O=C(Nc1ccc(C(F)(F)F)cc1)c1[nH]nnc1NCc1ccncc1`, the IC50 in assay [1] and in assay [3] was more than 10000 nM in each case.
With `O=C(Nc1ccc(Cl)cc1)c1nn[nH]c1NCc1ccncc1`, the IC50 in assay [1] and in [3] was more than 10000 nM throughout.
Regarding `O=C(Nc1cccc(C(F)(F)F)c1)c1nn[nH]c1NCc1ccncc1`, in assay [1], the half-inhibitory concentration (IC50) stood at 5000 nM. For the same compound, in [2], the result was inactive.
